Rows were chosen to be rich in hits. Some 3.5% of all compounds tested hit in one or more screens of this group.
RGS4 act: RGS4 potentiation or activation; actives 0.92% (n = 310,000); B-score at 10 µM; AID 463111; HEK293 M3R/inducible RGS4, carbachol calcium flux Fluo4; hits give low values;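 active = B-score of the integrated calcium signal more than 4 SD below the library mean, with starting fluorescence not abnormally high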;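 also: negative B-score means reduced calcium response which marks RGS4 activation or potentiation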
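Assay system: HEK293 FlpIn-TREx cells, stable M3R, doxycycline-inducible RGS4 / Probe or stimulus: carbachol, ECmax concentration / Times: overnight RGS4 induction, 30 min dye load 37 °C, 20 min compound RT / Signal: kinetic calcium fluorescence imaging with Fluo4-AM dye, 2 µM / Measure: Agonist-evoked peak-minus-minimum fluorescence over baseline, integrated ratio, B score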
MrgX1 antagonist: antagonists of human MrgX1 receptor. MRGX1-HEK293 calcium flux, Fluo-4, BAM8-22 antagonism; hits give low values. B-score at 10 µM. Q96LB2. actives 1.3% (n = 310,000);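 active = calcium-response B-score plate-corrected more than 3 library SD below zero, starting fluorescence within 5 deviations, no agonist response on first addition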;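 also: peak minus trough fluorescence over baseline after final BAM8-22 challenge near maximal dose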
Target sequence (Q96LB2 whole entry, looked up): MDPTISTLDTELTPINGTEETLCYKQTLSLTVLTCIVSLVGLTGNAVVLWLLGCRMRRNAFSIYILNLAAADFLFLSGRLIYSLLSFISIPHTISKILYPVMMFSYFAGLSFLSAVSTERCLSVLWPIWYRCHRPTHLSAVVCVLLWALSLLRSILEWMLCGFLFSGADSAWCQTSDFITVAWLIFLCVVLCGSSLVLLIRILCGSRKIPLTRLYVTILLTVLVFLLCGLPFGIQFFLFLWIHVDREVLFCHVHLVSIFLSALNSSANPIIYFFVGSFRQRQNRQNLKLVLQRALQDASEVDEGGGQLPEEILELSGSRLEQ
MrgX1 allo act: human MrgX1 positive allosteric modulation, primary screen. Q96LB2. actives 0.63% (n = 310,000). B-score at 10 µM. MrgX1-HEK293, Fluo-4 calcium flux, FDSS; hits give high values;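 active = plate-corrected calcium response at least 3 library SD above typical, normal starting fluorescence, not activating the receptor alone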;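 also: compound read alongside a low EC10 to EC30 dose of BAM8-22 agonist; peak minus trough fluorescence over baseline measured at the second addition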
RGS4 inh: human RGS4 inhibition. AID 463165. actives 0.45% (n = 310,000). P49798. HEK293 M3R/RGS4 inducible, Fluo-4 calcium flux; hits give high values; triggered by carbachol at its EC20. B-score at 10 µM;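 active = B-score, a plate-corrected calcium signal, over three deviations above library mean, with baseline fluorescence within five deviations of library mean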;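 also: RGS4 expression induced by doxycycline in cells with stable M3 receptor; B-score is computed from the integrated fluorescence ratio over baseline after carbachol; higher B-score means a larger calcium signal and so more RGS4 inhibition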
Target sequence (P49798 whole entry, looked up): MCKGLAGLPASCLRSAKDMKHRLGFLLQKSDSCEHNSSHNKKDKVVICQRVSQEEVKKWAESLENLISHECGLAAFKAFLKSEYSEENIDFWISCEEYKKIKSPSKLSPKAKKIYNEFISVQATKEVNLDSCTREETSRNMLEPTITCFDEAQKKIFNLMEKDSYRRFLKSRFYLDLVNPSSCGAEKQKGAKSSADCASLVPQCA
MrgX1 ag: agonists of human MrgX1 receptor. B-score at 10 µM. MrgX1-HEK293 cells, Fluo-4 calcium fluorescence, agonist mode; hits give high values. AID 588627. Q96LB2. actives 0.44% (n = 310,000);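 active = calcium response B-score plate-corrected fluorescence ratio at least 3 library SD, with starting fluorescence B-score inside 5 SD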
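Material: HEK293 cells stably expressing human MrgX1 receptor | Quantity: 15,000 cells per well | Times: Cells plated overnight, dye loaded 0.5 h 37 °C, 0.5 h room temperature | Measured by: Kinetic Fluo-4 NW fluorescence of intracellular calcium | Control set: Positive and negative controls per plate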
Hits are given with their value; - = inactive; . = no result shown.

SMILES	RGS4 act	MrgX1 antagonist	MrgX1 allo act	RGS4 inh	MrgX1 ag
CCC1CCCCN1CCCNS(=O)(=O)c1ccc2c(c1)oc(=O)n2C (centres undefined)	-	-	18	-	-
O=C(COC(=O)C1CCC1)NCc1ccccc1	-	-	-	-	-
Cc1ccc(C(=O)NC2CCCN(c3ccc(C(F)(F)F)cn3)C2)cn1 (centres undefined)	-	-	-	-	-
O=C(Nc1nc(-c2ccc(Cl)s2)cs1)c1cccs1	-	-	-	-	-
CCCNC(=O)CN1C(=O)COc2ccc(S(=O)(=O)N3CC(C)CC(C)C3)cc21 (centres undefined)	-	-	-	-	-
CCCCN1C(=O)NC(NC(=O)c2ccco2)(C(F)(F)F)C1=O (centres undefined)	-	-	-	-	-
COc1ccc(S(=O)(=O)NCC(c2ccco2)N2CCc3ccccc32)cc1 (centres undefined)	-	-	-	-	-
COc1ccc2c(=O)c3ccccc3oc2c1	-	-	-	-	-
CCCCNC(=O)CCCCCn1c(=O)[nH]c2cc(C(=O)OC)ccc2c1=O	-	-	13.6	-	-
COc1c(OC(C)=O)c(=O)n2c3ccccc3c3ccnc1c32	-	-	-	-	-
Clc1ccc(CSc2nnc(-c3sccc3-n3cccc3)o2)cc1	-	-4.78	-	-	-
COc1ccccc1-c1cnn2c(NCCc3ccccc3)cc(C)nc12	-7.41	-	-	-	-
COc1ccc(CCN(Cc2cc3cc(C)cc(C)c3nc2Cl)C(=O)C2CC2)cc1	-7.15	-	-	-	-
O=C(NCc1ccccc1)c1cccc(COc2ccc(Cl)cc2)c1	-	-	-	-	-
O=C(O)/C=C/C(=O)NCc1ccccn1	-	-6.7	-	-	-
CC(C)NC(=O)CN(C(=O)CCC(=O)Nc1nccs1)c1ccc2c(c1)OCO2	-	-	-	-	-
COc1ccc(C2C(C#N)=C(C)NC3=C2C(=O)c2ccccc23)cc1 (centres undefined)	-7.39	-	-	-	-
COc1ccc(CC2=CC(=O)c3ccccc3C2=O)cc1	-	-	-	6.2	-
Cn1c(=S)c2[nH]c(SCCN3CCCC3)nc2n(C)c1=O	-	-	-	-	-
NCCCC(=O)N1c2ccccc2Sc2ccccc21	-7.03	-	-	-	-
O=c1/c(=C/c2ccccn2)sc2nc3ccccc3n12	.	-	-	.	-
O=C(O)c1ccc(N2CCc3ccccc32)c([N+](=O)[O-])c1	-	-	-	-	-
O=C1/C(=C/c2cccc(F)c2)SC(=S)N1NS(=O)(=O)c1ccccc1	-	-	-	-	-
CC(SCc1ccccc1)C(=O)Nc1ccccc1-c1ccccc1 (centres undefined)	-	-	12	-	-
C=CCn1c(=O)/c(=C/c2ccc(O)cc2)s/c1=C(/C#N)c1nnc2n1CCCCC2	.	-	-	.	36
SMILES	RGS4 act	MrgX1 antagonist	MrgX1 allo act	RGS4 inh	MrgX1 ag
Cc1nc(SCc2c(F)cccc2Cl)c2c(=O)n(C)c(=O)n(C)c2n1	-	-	-	-	-
COc1cc(/C=C2/C(=O)c3cccc([N+](=O)[O-])c3C2=O)c(Br)cc1O	.	-	-	.	34.8
COc1ccc(/C=C/C(=O)c2ccc3ccccc3c2O)cc1CN1CCOCC1	-	-4.7	-	-	-
COc1ccc(CNC(=O)NC(C)(C)c2cccc(C(C)(C)NC(=O)NCc3ccc(OC)cc3)c2)cc1	-	-	-	-	-
COC(C[C@@H](O)[C@H](C)[C@@H](O)COCc1ccccc1)OC	-	.	.	-	.
Cc1cc(C(=O)O)ccc1-n1c(C)cc(C=C2C(=O)c3ccccc3C2=O)c1C	-	-	-	-	29
Nc1cc2c(cc1O)CCCC2	-	-	-	-	-
CCCn1c2ccccc2c2cnn(CC(=O)NCCCN3C(C)CCCC3C)c(=O)c21 (centres undefined)	-	-	-	-	-
Cc1[nH]c2ccccc2c1SCc1n[nH]c(=S)n1C	-	-	-	-	-
Cc1ccc(N2C(=O)C(F)(F)C2c2ccccc2)cc1 (centres undefined)	-	-	-	-	-
Cc1ccc2nc(N(CCCN(C)C)C(=O)c3cc(-c4cccs4)nc4ccccc34)sc2c1	-7.8	-	-	-	-
CCCN(CC1CC1)C(=O)COC(=O)c1ccc(CNS(=O)(=O)c2ccc(F)c(Cl)c2)cc1	-	-4.86	-	-	-
O=C(O)CCn1cc(C(=O)O)c(-c2ccccc2)n1	-	-	-	-	-
CC(C)N=C1NN=C(c2ccc(F)cc2)CS1	-	-	-	-	-
CC1=CC(C)(C)N(C(=O)CCl)c2cc(C)ccc21	-	-	-	-	-
O=C(c1ccco1)[C@@H]1[C@@H]2C(=O)N(c3ccccc3)C(=O)[C@@H]2C2c3ccccc3C=CN21 (some centres undefined)	-	-	-	-	-
Cc1cccc2cc(C(c3nnnn3CC3CCCO3)N3CCc4ccccc4C3)c(=O)[nH]c12 (centres undefined)	.	-5.1	-	.	-
CCC(=O)N1CCN(c2ccc(NC(=O)c3cc4ccccc4o3)cc2Cl)CC1	-7.5	-	-	-	-
CC(C)CCN1C(=O)c2ccc(C(=O)Nc3ccccc3C(=O)O)cc2C1=O	-7.1	-	-	-	-
CCCCCCCCNC(C)C(O)c1ccc(SC(C)C)cc1 (centres undefined)	-7	-	-	-	-
CCOc1ccc(NC(=O)COC(=O)Cc2ccc(S(=O)(=O)N3CCOCC3)s2)cc1	-	-	-	-	-
COc1ccc(NC(=O)/C=C/c2ccc(Br)o2)cn1	-	-7.2	-	-	-
COc1cc2ccccc2cc1C(=O)N(CCN(C)C)c1nc2c(OC)ccc(OC)c2s1	-	-	8.82	-	-
Cc1ccc(NC(=O)c2cccnc2)cc1S(=O)(=O)N(C)C	-	-	-	-	-
CC(C)CN(C(=O)c1ccco1)c1nc2ccccc2s1	-	-	-	-	-
COc1ccc(C2Nc3ccccc3C(=O)N2c2ccc(C)cc2)cc1Cn1nnc2ccccc21 (centres undefined)	-	-	23.1	-	-
COc1ccccc1CN(C)C(=O)C(NC(=O)Cc1cccc2ccccc12)C(C)C (centres undefined)	-	-	-	-	-
Cc1cc(C)c2c(c1)/C(=c1/sc3n(c1=O)CN(c1ccccc1)CN=3)C(=O)N2	-	-	-	-	-
O=C(NCCc1ccccc1Cl)C1CC(=O)N(C2CCCCC2)C1 (centres undefined)	-	-	-	-	-

Bioassay records (PubChem BioAssay)
